Common to all, as to assay type: functional, cell-based
One assay deals with K562. Kind of assay: Cytotoxicity against human K562 cells after 48 hrs. The conditions noted are these: K562, 48 h. The method, boiled down:
(§1)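 MTT colorimetric assay. Cells were kept in RPMI-1640 with 10% fetal bovine serum at 37 °C, 5% CO2, humidified. They were seeded at 6 × 10^4 cells/mL and allowed to attach for 24 h. Diluted samples were then added for 48 h. MTT (0.5 mg/mL) was added for 3 h, and optical density was read at 550 nm.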

The next assay has as its system BGC-823. Put plainly: Cytotoxicity against human BGC823 cells after 48 hrs. Conditions: BGC-823, 48 h. In a few lines: as §1
Another assay relates to A549. Kind of assay: Cytotoxicity against human A549 cells after 48 hrs. The conditions noted are these: A549, 48 h. In a few lines: as §1

Data on 11 compounds can be found in ChEMBL document CHEMBL1145455, “Cytotoxic withanolides from the flowers of Datura metel” (J Nat Prod, 2007).

Take `C=C1C(=O)O[C@@H]2C[C@@]1(C)OC[C@H]2C1CCC2C3C[C@H]4O[C@]45CC=CC(=O)C5(C)C3C[C@@H](O)C21C` (stereo partly drawn) [WITHAMETELIN I]: the half-maximal inhibitory concentration (IC50) in the assay on K562 came to 0.05 µM; in the assay on BGC-823, 1.3 µM; in the assay with A549, 1.2 µM.

On to `C=C1C(=O)O[C@@H]2C[C@@]1(C)OC[C@H]2C1CCC2C3C[C@@H](O)[C@@]4(O)CC=CC(=O)C4(C)C3C[C@@H](O)C21C` (stereo partly drawn) [WITHAMETELIN J], for which the IC50 was 2.5 µM in the assay with K562, 5.2 µM in the assay with BGC-823 and > 10 µM with A549.

As for `C=C1C(=O)O[C@@H]2C[C@@]1(C)OC[C@H]2C1CC[C@H]2[C@@H]3C[C@H]4O[C@]45C[C@H](O)CC(=O)C5(C)[C@H]3CCC12C` (stereo partly drawn), the figures for the IC50 in the assay on K562, in the assay on BGC-823 and in the assay with A549 were 0.46 µM, 1 µM and 1.7 µM, respectively.

Take `C=C1C(=O)O[C@@H]2C[C@@]1(C)OC[C@H]2C1CCC2C3C[C@@H](O)C4=CC=CC(=O)C4(C)C3C[C@@H](O)C21C` (stereo partly drawn) [WITHAMETELIN K]: the figures for the IC50 with K562, with BGC-823 and in the assay on A549 were 0.12 µM, 1.9 µM and 3.5 µM, respectively.

Regarding `C=C1C(=O)O[C@@H]2C[C@]1(C)OC[C@H]2[C@H]1CC[C@H]2[C@@H]3CC=C4CC=CC(=O)[C@]4(C)[C@H]3C[C@@H](O)[C@]12C` [WITHAMETELIN L], the IC50 in the assay with K562 is 0.55 µM; in the assay with BGC-823, 1.6 µM; with A549, 2 µM.

For the compound `C=C1C(=O)O[C@@H]2C[C@@]1(C)OC[C@H]2C1CCC2C3C[C@H]4OC(=O)CC=CC4=C(C)C3CCC21C` (stereo partly drawn) [1,10-SECO-WITHAMETELIN B], the IC50 in the assay on K562, in the assay with BGC-823 and in the assay with A549 was > 10 µM in each case.

Regarding `C=C1C(=O)O[C@@H]2C[C@@]1(C)OC[C@H]2C1CCC2C3C[C@H](O)[C@]4(O)CC=CC(=O)C4(C)C3CCC21C` (stereo partly drawn) [WITHMETELIN O], the IC50 with K562, with BGC-823 and in the assay with A549 was > 10 µM in each case.

Take `COc1cccc2c1C(=O)c1c(O)c3c(c(O)c1C2=O)C[C@@](O)(C(=O)CO)C[C@@H]3O[C@H]1C[C@H](N)[C@H](O)[C@H](C)O1` [DOXORUBICIN]: the IC50 in the assay on K562 came to 0.58 µM; in the assay on BGC-823, 0.35 µM; with A549 it was 0.75 µM.

On to `C=C1C(=O)O[C@@H]2C[C@@]1(C)OC[C@H]2C1CCC2C3CC=C4C=CCC(=O)C4(C)C3C[C@@H](O)C21C` (stereo partly drawn) [WITHAMETELIN M], for which the IC50 with K562, in the assay on BGC-823 and in the assay on A549 was > 10 µM each time.

As to `CC1=C(CO[C@@H]2O[C@H](CO)[C@@H](O)[C@H](O)[C@H]2O)C(=O)O[C@@H]([C@@H](CO)C2CCC3C4C[C@@H](O)[C@@]5(O)CC=CC(=O)C5(C)C4CCC32C)C1` (stereo partly drawn) [WITHMETELIN P], the IC50 in the assay on K562, with BGC-823 and in the assay with A549 was > 10 µM throughout.

Take `C=C1C(=O)O[C@@H]2C[C@@]1(C)OC[C@H]2C1CCC2C3C[C@H]4OC(=O)CC=CC4=C(C)C3C[C@@H](O)C21C` (stereo partly drawn) [12BETA-HYDROXY-1,10-SECO-WITHAMETELIN B]: the IC50 with K562, with BGC-823 and in the assay on A549 was > 10 µM in each case.
